Calls of active or inactive are those of the source. No cut-off for these calls is given here.
Experiments:
[1] = Volume of distribution at steady state in Han-Wistar rat at 2 mg/kg, iv; format: ADME, organism-based; parameters: dose 2 mg/kg, route intravenous; settings: in vivo, read-out: Vdss
In short: (§1)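 Male HW rats, beagle dogs or CD-1 mice received an IV bolus in 5% DMSO/95% hydroxypropyl-β-cyclodextrin (30% w/v). EDTA plasma was sampled over 24 h and assayed by LC/MS/MS after acetonitrile protein precipitation. CL and Vss were obtained by non-compartmental analysis.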

[2] = Volume of distribution at steady state in beagle dog at 2 mg/kg, iv; format: ADME, organism-based, Canis lupus familiaris; parameters: dose 2 mg/kg, route intravenous; settings: in vivo, read-out: Vdss; in short: as §1
[3] = Lipophilicity, logD of the compound; format: physicochemical; settings: octanol/water
[4] = Clearance in Han-Wistar rat at 2 mg/kg, iv; format: ADME, organism-based; parameters: dose 2 mg/kg, route intravenous; settings: in vivo; in short: as §1
[5] = Oral bioavailability in CD1 mouse at 1.3 mg/kg; format: ADME, organism-based; settings: in vivo
In short: (§2)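 Oral gavage in male HW rats, beagle dogs or CD-1 mice, vehicle Pluronic F127 in water. EDTA plasma was collected over 24 h and quantified by LC/MS/MS after acetonitrile precipitation. Cmax and bioavailability were obtained by non-compartmental analysis against IV data.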

[6] = Clearance in CD1 mouse at 2 mg/kg, iv; format: ADME, organism-based; parameters: dose 2 mg/kg, route intravenous; settings: in vivo; in short: as §1
[7] = Unbound fraction in Han-Wistar rat plasma; format: ADME, cell-free
[8] = Displacement of [125I]human ghrelin from mouse GHS-R1a expressed in HEK cell membranes after 60 mins by gamma counting method; settings: hek293
In short: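 HEK cell membranes stably overexpressing mouse or rat GHS-R1a (4 µg/well) incubated 60 min at rt with 20 pM [125I]human ghrelin and competing compound. Buffer: 50 mM Tris-HCl, 5 mM MgCl2, 0.01% BSA, pH 7.4, plus 10 µM methyl arachidonyl fluorophosphonate. Stopped by filtration over PEI-soaked GF/C filters with ice-cold washes, then gamma counting. IC50 is the mean of ≥2 independent determinations.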

Mus musculus [9] = experiment: Reduction in free feeding level in po dosed C57Bl6j mouse free feeding model measured over 24 hrs period; format: functional, organism-based
In short: (§3)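 Male mice (C57Bl6j, GHSr1-/- or wild-type littermates) were acclimatized 3 weeks to reversed light-dark, then individually housed 7 days and grouped (n=10-12) by baseline intake and body weight. Suspensions in 1% Pluronic F127 or vehicle were gavaged at 10 mL/kg about 1 h before dark onset. Pre-weighed food was reweighed at 2, 4, 6 and 24 h.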

[10] = Cmax in Han-Wistar rat at 2 mg/kg, po; format: ADME, organism-based; parameters: dose 2 mg/kg, route oral; settings: in vivo; in short: as §2
MDR1 = experiment: Apparent permeability in MDCK cells expressing MDR1 at 10 uM assessed as apical to basolateral side transport; format: ADME, cell-based, Canis lupus familiaris; settings: dog
In short: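 MDCK-MDR1 monolayers incubated with compound at 10 µM; permeability measured in both A→B and B→A directions, giving Papp A-B (x10^6 cm/s) and the efflux ratio.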

[11] = (§4) Oral bioavailability in Han-Wistar rat at 2 mg/kg; format: ADME, organism-based; settings: Han-Wistar, in vivo; in short: as §2
[12] = Unbound fraction in CD1 mouse plasma; format: ADME, cell-free
[13] = Unbound fraction in beagle dog plasma; format: ADME, cell-free, Canis lupus familiaris
Mus musculus [14] = experiment: Reduction in free feeding level in po dosed C57Bl6j mouse free feeding model measured during 2 to 6 hrs; format: functional, organism-based; in short: as §3
[15] = Cmax in beagle dog at 2 mg/kg, po; format: ADME, organism-based, Canis lupus familiaris; parameters: dose 2 mg/kg, route oral; settings: in vivo; in short: as §2
[16] = Volume of distribution at steady state in CD1 mouse at 2 mg/kg, iv; format: ADME, organism-based; parameters: dose 2 mg/kg, route intravenous; settings: in vivo, read-out: Vdss; in short: as §1
Mus musculus [17] = experiment: Reduction in free feeding level in po dosed C57Bl6j mouse free feeding model measured during 0 to 2 hrs; format: functional, organism-based; in short: as §3
[18] = Ratio of drug level in homogenized brain to plasma in Han-Wistar rat measured 1 hr after iv bolus then iv infusion by LC-MS/MS method; format: ADME, organism-based; settings: read-out: BPR
In short: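 Brain:plasma ratio in homogenized brain 1 h after IV bolus followed by IV infusion. The free ratio used free fractions measured in plasma and brain (brain slice method or brain homogenate).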

[19] = Cmax in Han-Wistar rat at 2 mg/kg, po by LC-MS/MS method; format: ADME, organism-based; parameters: dose 2 mg/kg, route oral; settings: in vivo; in short: as §2
[20] = Clearance in beagle dog at 2 mg/kg, iv; format: ADME, organism-based, Canis lupus familiaris; parameters: dose 2 mg/kg, route intravenous; settings: in vivo; in short: as §1
[21] = Cmax in CD1 mouse at 1.3 mg/kg, po; format: ADME, organism-based; parameters: dose 1.3 mg/kg, route oral; settings: in vivo; in short: as §2
[22] = Oral bioavailability in beagle dog at 2 mg/kg; format: ADME, organism-based, Canis lupus familiaris; settings: in vivo; in short: as §2
[23] = molecular target: Growth hormone secretagogue receptor type 1 (Rattus norvegicus) (UniProt O08725); experiment: Displacement of [125I]human ghrelin from rat GHS-R1a expressed in HEK cell membranes after 60 mins by gamma counting method; settings: hek293
Mus musculus [24] = experiment: Reduction in free feeding level in po dosed C57Bl6j mouse free feeding model measured in first 6 hrs; format: functional, organism-based; in short: as §3
[25] = molecular target: Voltage-gated inwardly rectifying potassium channel KCNH2 (Homo sapiens, UniProt Q12809); experiment: Inhibition of human ERG at 33 uM
[26] = molecular target: Sodium-dependent dopamine transporter (Homo sapiens, UniProt Q01959); experiment: Inhibition of DAT (unknown origin)
[27] = Cmax in CD1 mouse at 7 mg/kg, po; format: ADME, organism-based; parameters: dose 7 mg/kg, route oral; settings: in vivo; in short: as §2
[28] = molecular target: Neuronal acetylcholine receptor subunit alpha-4 (Homo sapiens, UniProt P43681); experiment: Inhibition of alpha4 nAChR (unknown origin)
Rattus norvegicus = experiment: as §4; format: ADME, organism-based; settings: in vivo; in short: as §2
[29] = Ratio of drug level in homogenized brain to plasma in CD1 mouse at 7 mg/kg, po measured after 6 hrs by LC-MS/MS method; format: ADME, organism-based; parameters: dose 7 mg/kg, route oral; settings: read-out: BPR
In short: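 CD-1 mice dosed PO in 1% Pluronic F127. Drug was measured in homogenized brain and in plasma 6 h after dosing and expressed as a brain:plasma ratio. The free ratio used free fraction measured in mouse plasma and rat brain (brain slice or brain homogenate).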

[30] = Cmax in CD1 mouse at 2 mg/kg, po by LC-MS/MS method; format: ADME, organism-based; parameters: dose 2 mg/kg, route oral; settings: in vivo; in short: as §2
[31] = Oral bioavailability in CD1 mouse at 7 mg/kg; format: ADME, organism-based; settings: in vivo; in short: as §2
Mus musculus [32] = experiment: Reduction in free feeding level in po dosed GHS-R1a knock out C57Bl6j mouse free feeding model measured over 6 hrs; format: functional, organism-based; in short: as §3

Sodium-dependent dopamine transporter, sequence (Q01959 whole entry): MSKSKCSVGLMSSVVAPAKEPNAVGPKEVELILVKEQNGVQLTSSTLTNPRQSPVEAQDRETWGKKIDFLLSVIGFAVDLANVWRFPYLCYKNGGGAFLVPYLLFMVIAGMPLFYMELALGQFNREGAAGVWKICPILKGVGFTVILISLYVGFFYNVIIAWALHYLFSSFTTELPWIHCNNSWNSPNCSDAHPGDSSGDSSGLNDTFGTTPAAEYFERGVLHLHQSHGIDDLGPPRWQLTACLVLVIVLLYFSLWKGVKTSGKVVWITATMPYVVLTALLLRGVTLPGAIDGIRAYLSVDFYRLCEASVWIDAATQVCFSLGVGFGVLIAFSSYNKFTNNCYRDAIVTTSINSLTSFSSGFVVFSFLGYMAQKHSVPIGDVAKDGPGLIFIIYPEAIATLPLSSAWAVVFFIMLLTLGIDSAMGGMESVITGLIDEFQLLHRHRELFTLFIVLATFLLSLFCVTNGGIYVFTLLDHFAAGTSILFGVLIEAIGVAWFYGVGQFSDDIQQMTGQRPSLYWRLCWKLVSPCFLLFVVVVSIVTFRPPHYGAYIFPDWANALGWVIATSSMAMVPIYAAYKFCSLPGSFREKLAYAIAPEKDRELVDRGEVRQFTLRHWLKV
Growth hormone secretagogue receptor type 1 (Rattus norvegicus), sequence (O08725 whole entry, looked up): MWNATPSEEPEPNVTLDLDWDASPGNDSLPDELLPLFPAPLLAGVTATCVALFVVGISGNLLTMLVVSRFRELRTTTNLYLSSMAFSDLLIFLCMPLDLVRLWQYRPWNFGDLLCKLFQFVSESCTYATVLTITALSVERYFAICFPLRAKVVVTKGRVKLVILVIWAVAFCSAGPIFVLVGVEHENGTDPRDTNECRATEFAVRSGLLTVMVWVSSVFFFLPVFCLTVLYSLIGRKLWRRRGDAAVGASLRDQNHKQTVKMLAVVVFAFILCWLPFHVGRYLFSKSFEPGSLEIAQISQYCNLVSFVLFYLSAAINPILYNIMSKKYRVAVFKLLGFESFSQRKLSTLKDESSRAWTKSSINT
Neuronal acetylcholine receptor subunit alpha-4, sequence (P43681 whole entry): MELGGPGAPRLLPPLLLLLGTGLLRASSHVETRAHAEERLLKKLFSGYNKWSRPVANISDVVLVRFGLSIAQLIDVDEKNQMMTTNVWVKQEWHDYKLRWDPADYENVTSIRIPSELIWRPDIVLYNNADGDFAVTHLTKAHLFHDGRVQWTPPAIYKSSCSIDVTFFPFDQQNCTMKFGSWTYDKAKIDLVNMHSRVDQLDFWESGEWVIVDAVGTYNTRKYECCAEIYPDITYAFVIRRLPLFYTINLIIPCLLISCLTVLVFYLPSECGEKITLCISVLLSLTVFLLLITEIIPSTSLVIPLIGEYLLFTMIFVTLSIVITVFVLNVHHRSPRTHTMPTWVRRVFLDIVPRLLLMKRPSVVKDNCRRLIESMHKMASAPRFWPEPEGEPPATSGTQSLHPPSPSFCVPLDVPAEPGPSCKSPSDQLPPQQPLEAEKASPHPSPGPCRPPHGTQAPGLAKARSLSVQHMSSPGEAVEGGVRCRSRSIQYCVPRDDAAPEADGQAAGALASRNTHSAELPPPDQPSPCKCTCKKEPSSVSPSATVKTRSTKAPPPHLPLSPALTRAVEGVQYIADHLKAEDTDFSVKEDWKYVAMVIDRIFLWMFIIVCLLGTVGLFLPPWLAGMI
Voltage-gated inwardly rectifying potassium channel KCNH2, sequence (Q12809 whole entry): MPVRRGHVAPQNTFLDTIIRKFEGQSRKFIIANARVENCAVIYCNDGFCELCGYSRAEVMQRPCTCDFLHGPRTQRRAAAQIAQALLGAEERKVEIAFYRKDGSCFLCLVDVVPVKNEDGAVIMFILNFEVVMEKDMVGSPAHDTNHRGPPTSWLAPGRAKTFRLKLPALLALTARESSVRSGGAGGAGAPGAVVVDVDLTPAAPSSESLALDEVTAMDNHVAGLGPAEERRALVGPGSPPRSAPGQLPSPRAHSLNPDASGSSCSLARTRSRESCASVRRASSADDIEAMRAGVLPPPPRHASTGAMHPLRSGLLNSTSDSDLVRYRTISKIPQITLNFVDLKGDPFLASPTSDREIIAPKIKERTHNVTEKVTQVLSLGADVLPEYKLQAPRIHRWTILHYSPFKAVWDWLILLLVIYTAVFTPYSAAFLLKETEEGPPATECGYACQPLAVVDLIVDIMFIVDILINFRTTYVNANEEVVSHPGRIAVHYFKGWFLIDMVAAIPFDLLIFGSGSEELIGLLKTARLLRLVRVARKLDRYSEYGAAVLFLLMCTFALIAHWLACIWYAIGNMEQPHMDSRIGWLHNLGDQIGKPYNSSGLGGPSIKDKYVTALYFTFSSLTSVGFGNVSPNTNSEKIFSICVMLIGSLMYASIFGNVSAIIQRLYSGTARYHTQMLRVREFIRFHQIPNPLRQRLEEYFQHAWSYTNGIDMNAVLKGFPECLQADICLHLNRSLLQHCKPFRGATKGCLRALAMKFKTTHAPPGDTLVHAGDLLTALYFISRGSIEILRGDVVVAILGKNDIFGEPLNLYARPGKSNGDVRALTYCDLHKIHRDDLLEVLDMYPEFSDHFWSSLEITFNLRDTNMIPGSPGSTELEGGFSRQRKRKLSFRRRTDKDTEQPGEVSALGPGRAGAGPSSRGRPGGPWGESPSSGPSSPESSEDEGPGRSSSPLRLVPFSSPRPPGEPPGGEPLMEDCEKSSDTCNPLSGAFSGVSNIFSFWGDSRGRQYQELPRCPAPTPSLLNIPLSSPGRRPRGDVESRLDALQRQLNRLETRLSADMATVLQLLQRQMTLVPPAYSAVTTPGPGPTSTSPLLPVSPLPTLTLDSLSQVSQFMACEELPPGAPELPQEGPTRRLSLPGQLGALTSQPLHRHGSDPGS

SMILES	Vd [1] [L/kg]	Vd [2] [L/kg]	logD [3]	clearance [4] [mL/min/kg]	clearance [6] [mL/min/kg]	fraction unbound [7]	IC50 [8] [nM]	Activity (Mus musculus [9])	Cmax [10] [nM]	Papp A→B at 10 µM (MDR1) [×10⁻⁶ cm/s]	fraction unbound [12]	fraction unbound [13]	Cmax [15] [nM]	Vd [16] [L/kg]	clearance [20] [mL/min/kg]	bioavailability [22] [%]	other results
CN1CCN(CCCS(=O)(=O)c2ccc3nc(NC(=O)NC(=O)c4cc(N5CCOCC5)ccc4Cl)sc3c2)CC1	0.9	0.3	1.7	2.6	2.9	0.0035	1.1	inactive	580	0.53	0.006	0.0078	11000	0.8	0.69	87	bioavailability [5]: 50%; bioavailability [11]: 30%; Activity (Mus musculus [14]): inactive; Activity (Mus musculus [17]): Active; Kp at 1 h [18]: < 0.03; Cmax [19]: 1200 nM; Cmax [21]: 1300 nM; IC50 [23]: 3.4 nM
CN1CCC(S(=O)(=O)c2ccc3nc(NC(=O)NC(=O)c4cc(N5CCOCC5)ccc4Cl)sc3c2)CC1	0.7	0.4	2.3	1.9	1.8	0.002	39	inactive	4500	5.4	0.009	0.016	1000	0.4	10	31	Activity (Mus musculus [24]): Active; inhibition (INH) [25]: Not Active; Ki [26]: 290 nM; Cmax [27]: 8000 nM; Ki [28]: 52 nM; F (Rattus norvegicus): 171%; Kp at 6 h [29]: 0.21; Cmax [30]: 6500 nM; bioavailability [31]: 25%; Activity (Mus musculus [32]): inactive

From ChEMBL document CHEMBL3352721, “Identification, optimization, and pharmacology of acylurea GHS-R1a inverse agonists” (J Med Chem, 2014)
